Assay results published in ChEMBL document CHEMBL1144932, “Design, synthesis, and biological properties of new bis(acridine-4-carboxamides) as anticancer agents” (J Med Chem, 2003).

What was measured:
[1] = system: LOX IMVI; test: Percent growth of melanoma LOX IMVI cell line at compound concentration 10e-8 was determined; assay type: functional, Homo sapiens
How it was run: (§1)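 Cells in the NCI panel were exposed for 48 h to 10^-8, 10^-6 and 10^-4 or 10^-5 M drug. Growth is given as percent of untreated control (100%). Negative values are the percent of cells killed relative to the initial cell number.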

[2] = system: NCI-H460; test: Percent growth of lung-NSC NCI-H460 cell line at compound concentration 10e-5 was determined; assay type: functional, Homo sapiens; how it was run: as §1
[3] = system: NCI-H460; test: Percent growth of lung-NSC NCI-H460 cell line at compound concentration 10e-8 was determined; assay type: functional, Homo sapiens; how it was run: as §1
[4] = system: OVCAR-4; test: Percent growth of ovarian OVCAR-4 cell line at compound concentration 10e-5 was determined; assay type: functional, Homo sapiens; how it was run: as §1
[5] = system: MCF7; test: Percent growth of breast MCF-7 cell line at compound concentration 10e-8 was determined; assay type: functional, Homo sapiens; how it was run: as §1
[6] = system: MCF7; test: Percent growth of breast MCF-7 cell line at compound concentration 10e-5 was determined; assay type: functional, Homo sapiens; how it was run: as §1
[7] = system: MCF7; test: Percent growth of breast MCF-7 cell line at compound concentration 10e-6 was determined; assay type: functional, Homo sapiens; how it was run: as §1
[8] = system: 786-0; test: Percent growth of renal 786-0 cell line at compound concentration 10e-5 was determined; assay type: functional, Homo sapiens; how it was run: as §1
[9] = system: 786-0; test: Percent growth of renal 786-0 cell line at compound concentration 10e-6 was determined; assay type: functional, Homo sapiens; how it was run: as §1
[10] = system: NCI-H460; test: Percent growth of lung-NSC NCI-H460 cell line at compound concentration 10e-6 was determined; assay type: functional, Homo sapiens; how it was run: as §1
[11] = system: RPMI-8226; test: Percent growth of leukemia RPMI-8226 cell line at compound concentration 10e-6 was determined; assay type: functional, Homo sapiens; how it was run: as §1
[12] = system: OVCAR-4; test: Percent growth of ovarian OVCAR-4 cell line at compound concentration 10e-6 was determined; assay type: functional, Homo sapiens; how it was run: as §1
[13] = system: HCT-116; test: Percent growth of colon HCT116 cell line at compound concentration 10e-5 was determined; assay type: functional, Homo sapiens; how it was run: as §1
[14] = system: SNB-19; test: Percent growth of CNS SNB-19 cell line at compound concentration 10e-8 was determined; assay type: functional, Homo sapiens; how it was run: as §1
[15] = system: HCT-116; test: Percent growth of colon HCT116 cell line at compound concentration 10e-8 was determined; assay type: functional, Homo sapiens; how it was run: as §1
[16] = system: RPMI-8226; test: Percent growth of leukemia RPMI-8226 cell line at compound concentration 10e-8 was determined; assay type: functional, Homo sapiens; how it was run: as §1
[17] = Apparent equilibrium constant for DNA binding (G-C); assay type: ADME
How it was run: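 Ethidium displacement at pH 7.0 in buffer of 10 mM Na2HPO4, 10 mM NaH2PO4, 1 mM EDTA with 1.26 μM ethidium bromide and 1 μM CT-DNA, [poly(dA-dT)]2 or [poly(dG-dC)]2. Drug stock (~5 mM in DMSO) added serially. Fluorescence read at 20 °C, excitation 546 nm, emission 595 nm. C50 is the mean of three determinations. Kapp = 1.26/C50 × 10^7.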

[18] = system: HCT-116; test: Percent growth of colon HCT116 cell line at compound concentration 10e-6 was determined; assay type: functional, Homo sapiens; how it was run: as §1
[19] = system: SNB-19; test: Percent growth of CNS SNB-19 cell line at compound concentration 10e-5 was determined; assay type: functional, Homo sapiens; how it was run: as §1
[20] = system: DU-145; test: Percent growth of prostate DU-145 cell line at compound concentration 10e-6 was determined; assay type: functional, Homo sapiens; how it was run: as §1
[21] = system: RPMI-8226; test: Percent growth of leukemia RPMI-8226 cell line at compound concentration 10e-5 was determined; assay type: functional, Homo sapiens; how it was run: as §1
[22] = species on record: Homo sapiens; test: In vitro cytotoxic activity against human colon adenocarcinoma (HT-29).; assay type: functional
How it was run: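 HT29 cells were seeded at 2.5 × 10^4 cells/mL of medium and drug solutions were added. Exposure lasted 144 h. IC50 is the drug concentration inhibiting cell growth by 50%. Assays were run in triplicate.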

[23] = system: DU-145; test: Percent growth of prostate DU-145 cell line at compound concentration 10e-5 was determined; assay type: functional, Homo sapiens; how it was run: as §1
[24] = system: DU-145; test: Percent growth of prostate DU-145 cell line at compound concentration 10e-8 was determined; assay type: functional, Homo sapiens; how it was run: as §1
[25] = system: LOX IMVI; test: Percent growth of melanoma LOX IMVI cell line at compound concentration 10e-5 was determined; assay type: functional, Homo sapiens; how it was run: as §1
[26] = system: 786-0; test: Percent growth of renal 786-0 cell line at compound concentration 10e-8 was determined; assay type: functional, Homo sapiens; how it was run: as §1
[27] = system: LOX IMVI; test: Percent growth of melanoma LOX IMVI cell line at compound concentration 10e-6 was determined; assay type: functional, Homo sapiens; how it was run: as §1
[28] = system: SNB-19; test: Percent growth of CNS SNB-19 cell line at compound concentration 10e-6 was determined; assay type: functional, Homo sapiens; how it was run: as §1
[29] = system: OVCAR-4; test: Percent growth of ovarian OVCAR-4 cell line at compound concentration 10e-8 was determined; assay type: functional, Homo sapiens; how it was run: as §1

SMILES: CN(C)CCNC(=O)c1ccc(NCCCN(C)CCCNc2ccc(C(=O)NCCN(C)C)c3nc4ccc([N+](=O)[O-])cc4c(O)c23)c2c(O)c3cc([N+](=O)[O-])ccc3nc12
- Growth [1]: 28%
- Growth [2]: -95%
- Growth [3]: 28%
- Growth [4]: -72%
- Growth [5]: 26%
- Growth [6]: -86%
- Growth [7]: 0%
- Growth [8]: -95%
- Growth [9]: 6%
- Growth [10]: -31%
- Growth [11]: -44%
- Growth [12]: 16%
- Growth [13]: -94%
- Growth [14]: 42%
- Growth [15]: 31%
- Growth [16]: 12%
- K app [17]: 2.3e+08 M⁻¹
- Growth [18]: -5%
- Growth [19]: -96%
- Growth [20]: -2%
- Growth [21]: -58%
- IC50 [22]: < 0.1 nM
- Growth [23]: -93%
- Growth [24]: 55%
- Growth [25]: -93%
- Growth [26]: 41%
- Growth [27]: -40%
- Growth [28]: -7%
- Growth [29]: 67%

SMILES: COc1ccc2nc3c(C(=O)NCCN(C)C)ccc(NCCCN(C)CCCNc4ccc(C(=O)NCCN(C)C)c5nc6ccc(OC)cc6c(O)c45)c3c(O)c2c1
- K app [17]: 1.4e+08 M⁻¹
- IC50 [22]: 39 nM

SMILES: CN(C)CCNC(=O)c1ccc(NCCCN(C)CCCNc2ccc(C(=O)NCCN(C)C)c3nc4ccc(O)cc4c(O)c23)c2c(O)c3cc(O)ccc3nc12
- K app [17]: 7.4e+07 M⁻¹
- IC50 [22]: 6900 nM

SMILES: CN(C)CCNC(=O)c1ccc(NCCCN(C)CCCNc2ccc(C(=O)NCCN(C)C)c3nc4ccccc4c(O)c23)c2c(O)c3ccccc3nc12
- Growth [1]: 30%
- Growth [2]: -90%
- Growth [3]: 12%
- Growth [4]: -74%
- Growth [5]: 22%
- Growth [6]: -86%
- Growth [7]: -6%
- Growth [8]: -98%
- Growth [9]: -26%
- Growth [10]: -52%
- Growth [11]: -37%
- Growth [12]: -47%
- Growth [13]: -96%
- Growth [14]: 38%
- Growth [15]: 20%
- Growth [16]: 16%
- K app [17]: 7.5e+07 M⁻¹
- Growth [18]: -35%
- Growth [19]: -55%
- Growth [20]: -31%
- Growth [21]: -49%
- IC50 [22]: 0.43 nM
- Growth [23]: -72%
- Growth [24]: 11%
- Growth [25]: -93%
- Growth [26]: 30%
- Growth [27]: -65%
- Growth [28]: -20%
- Growth [29]: 46%

SMILES: CN(C)CCNc1ccc(C(=O)NCCCNC(=O)c2ccc(NCCN(C)C)c3c(O)c4ccccc4nc23)c2nc3ccccc3c(O)c12
- IC50 [22]: > 10000 nM

SMILES: CN(C)CCNc1ccc(C(=O)NCCN(C)CCNC(=O)c2ccc(NCCN(C)C)c3c(O)c4ccccc4nc23)c2nc3ccccc3c(O)c12
- IC50 [22]: 480 nM

SMILES: CN(C)CCNC(=O)c1ccc(NCCN(C)CCNc2ccc(C(=O)NCCN(C)C)c3nc4ccccc4c(O)c23)c2c(O)c3ccccc3nc12
- K app [17]: 3.8e+07 M⁻¹
- IC50 [22]: 410 nM

SMILES: O=C1c2c(O)ccc(O)c2C(=O)c2c(NCCNCCO)ccc(NCCNCCO)c21 [MITOXANTRONE]
- IC50 [22]: 10 nM

SMILES: CN(C)CCNC(=O)c1ccc(NCCN(C)C)c2c(O)c3cc(O)ccc3nc12
- IC50 [22]: 2000 nM

SMILES: COc1ccc2nc3c(C(=O)NCCN(C)CCNC(=O)c4ccc(NCCN(C)C)c5c(O)c6cc(OC)ccc6nc45)ccc(NCCN(C)C)c3c(O)c2c1
- IC50 [22]: 890 nM

SMILES: CN(C)CCNc1ccc(C(=O)NCCN(C)CCNC(=O)c2ccc(NCCN(C)C)c3cc4ccccc4nc23)c2nc3ccccc3cc12
- IC50 [22]: 2000 nM

SMILES: CN(C)CCNC(=O)c1ccc(NCCN(C)CCNc2ccc(C(=O)NCCN(C)C)c3nc4ccc(O)cc4c(O)c23)c2c(O)c3cc(O)ccc3nc12
- K app [17]: 1.4e+07 M⁻¹
- IC50 [22]: > 10000 nM

SMILES: CN(C)CCNc1ccc(C(=O)NCCN(C)CCN(C)CCNC(=O)c2ccc(NCCN(C)C)c3c(O)c4ccccc4nc23)c2nc3ccccc3c(O)c12
- IC50 [22]: 290 nM

SMILES: CN(C)CCNc1ccc(C(=O)NCCCN(C)CCCNC(=O)c2ccc(NCCN(C)C)c3c(O)c4cc(O)ccc4nc23)c2nc3ccc(O)cc3c(O)c12
- IC50 [22]: 800 nM

SMILES: COc1ccc2nc3c(C(=O)NCCN(C)C)ccc(NCCN(C)CCNc4ccc(C(=O)NCCN(C)C)c5nc6ccc(OC)cc6c(O)c45)c3c(O)c2c1
- K app [17]: 8.8e+06 M⁻¹
- IC50 [22]: 3300 nM

SMILES: CN(CCCNC(=O)c1ccc(Cl)c2c(O)c3ccccc3nc12)CCCNC(=O)c1ccc(Cl)c2c(O)c3ccccc3nc12
- IC50 [22]: 340 nM

SMILES: CN(C)CCNC(=O)c1ccc(NCCCN(C)CCCNc2ccc(C(=O)NCCN(C)C)c3nc4ccccc4cc23)c2cc3ccccc3nc12
- K app [17]: 9.4e+07 M⁻¹
- IC50 [22]: 47 nM

SMILES: CN(C)CCNC(=O)c1ccc(NCCN(C)C)c2c(=O)c3ccccc3[nH]c12
- IC50 [22]: 94 nM

SMILES: CN(C)CCNC(=O)c1ccc(NCCN(C)C)c2cc3ccccc3nc12
- K app [17]: 2.3e+08 M⁻¹
- IC50 [22]: 7 nM

SMILES: CN(C)CCNC(=O)c1ccc(NCCN(C)C)c2c(O)c3cc([N+](=O)[O-])ccc3nc12
- IC50 [22]: 190 nM

SMILES: CN(C)CCNC(=O)c1ccc(NCCN(C)CCNc2ccc(C(=O)NCCN(C)C)c3nc4ccccc4cc23)c2cc3ccccc3nc12
- K app [17]: 7.2e+06 M⁻¹
- IC50 [22]: 470 nM

SMILES: CN(C)CCNc1ccc(C(=O)NCCCN(C)CCCNC(=O)c2ccc(NCCN(C)C)c3cc4ccccc4nc23)c2nc3ccccc3cc12
- IC50 [22]: 230 nM

SMILES: CN(C)CCNc1ccc(C(=O)NCCN(C)CCNC(=O)c2ccc(NCCN(C)C)c3c(O)c4cc(O)ccc4nc23)c2nc3ccc(O)cc3c(O)c12
- IC50 [22]: 8900 nM

SMILES: CN(CCNC(=O)c1ccc(Cl)c2c(O)c3ccccc3nc12)CCNC(=O)c1ccc(Cl)c2c(O)c3ccccc3nc12
- IC50 [22]: 5500 nM
